Results published in ChEMBL document CHEMBL4680087, “Chemical Inhibition of Human Thymidylate Kinase and Structural Insights into the Phosphate Binding Loop and Ligand-Induced Degradation” (J Med Chem, 2016).
Active and inactive are the calls of the source. The calls are words filed in the database; no cut-off is given here.

What was measured:
[1] = molecular target: T1, Thymidylate kinase (Homo sapiens) (UniProt P23919); test: Binding affinity to GST-tagged human TMPK expressed in Escherichia coli BL21 assessed as formation of disulfide bonds with Cys residues incubated for 30 mins at 25 degC in presence of trypsin by LC-MS/MS analysis
T1 sequence (whole entry): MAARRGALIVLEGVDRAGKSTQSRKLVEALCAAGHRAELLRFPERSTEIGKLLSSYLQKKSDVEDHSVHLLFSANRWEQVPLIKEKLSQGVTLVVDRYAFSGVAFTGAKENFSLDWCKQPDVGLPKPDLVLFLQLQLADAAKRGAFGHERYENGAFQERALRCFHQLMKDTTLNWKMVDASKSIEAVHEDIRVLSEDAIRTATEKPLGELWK
In short: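 hTMPK incubated with compound (20 μL of 10 mM DMSO stock in 1 mL PBS pH 7.4), 25 °C, 30 min. DTNB served as positive control and DMSO as negative control. Excess compound removed by dialysis against water. Digested with trypsin (1:50 w/w), 37 °C, 12 h, without denaturation or DTT reduction. Peptides analysed by nanoLC-ESI-MS/MS.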

[2] = Cytotoxicity in mouse 32D cells after 3 days by WST-1 assay; assay type: cell-based; conditions: 72 h, time 3 day
[3] = molecular target: T1, Thymidylate kinase (Homo sapiens); test: Inhibition of GST-tagged human TMPK expressed in Escherichia coli BL21 incubated for 20 mins by NADH-coupled colorimetric assay
In short: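 Purified hTMPK at 25 °C in 100 mM Tris-HCl pH 7.5, 100 mM KCl, 10 mM MgCl2, 500 μM ATP, 250 μM TMP/CMP. Coupling mix: 500 μM phosphoenolpyruvate, 250 μM NADH, pyruvate kinase (4 units) and lactate dehydrogenase (5 units). NADH change read at 340 nm after 20 min.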

[4] = Cytotoxicity in IL-3-dependent mouse 32D cells expressing Bcr-Abl after 3 days by WST-1 assay; assay type: functional, cell-based; conditions: 72 h
Thymidylate kinase = molecular target: T2, Thymidylate kinase (Homo sapiens, UniProt P23919); test: Inhibition of GST-tagged human TMPK expressed in Escherichia coli BL21 incubated for 10 mins by luciferase-coupled TMPK assay
T2 sequence (P23919 whole entry): T1 sequence (whole entry)
In short: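 Purified hTMPK (10 μL of 0.1 μg/μL) and compound (10 μL of 10 μM, diluted from 10 mM DMSO stock) added to 100 mM Tris-HCl pH 7.5, 100 mM KCl, 10 mM MgCl2, 5 μM ATP, 100 μM dTMP. Reaction run 10 min at 25 °C. Remaining ATP read by CellTiter-Glo luminescence. IC50 from triplicate independent experiments.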

[5] = molecular target: T1, Thymidylate kinase (Homo sapiens); test: Inhibition of GST-tagged human TMPK expressed in Escherichia coli BL21 at 2 uM incubated for 10 mins by luciferase-coupled TMPK assay
[6] = Inhibition of tyrosine kinase activity in protein samples from human MDA-MB-231 cells using TK substrate incubated for 30 mins; assay type: cell-based; conditions: MDA-MB-231, 0.5 h
In short: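 Tyrosine kinase immunoprecipitated from MB-231 cell protein extracts and suspended in kinase solution with 10 mM 2-mercaptoethanol. Diluted enzyme mixed with compound (from 5 mM aqueous dilution) and ATP on substrate-coated wells, 37 °C, 30 min. Phosphotyrosine detected with anti-phosphotyrosine (PY20)-HRP and HRP substrate, stopped with H2SO4, absorbance read at 450 nm.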

[7] = molecular target: T1, Thymidylate kinase (Homo sapiens); test: Inhibition of GST-tagged human TMPK expressed in Escherichia coli BL21 incubated for 10 mins in presence of [gamma-32P]ATP by 32P-phosphate transfer assay
In short: (§1)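 hTMPK (0.2 μg) or Candida Cdc8 (0.02 μg; GST fusion from E. coli BL21, purified similarly). Compound preincubated 10 min, then enzyme added to 0.05 μM [γ-32P]ATP, 50 μM ATP and 50 μM dTMP in 100 mM Tris-HCl, 100 mM KCl, 10 mM MgCl2. Stopped by heating. Products separated by PEI-cellulose TLC (2 M acetic acid/0.5 M LiCl), and 32P-dTDP spots counted by scintillation.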

Candida = test: Inhibition of Candida Cdc8 incubated for 10 mins in presence of [gamma-32P]ATP by 32P-phosphate transfer assay; in short: as §1
[8] = molecular target: T1, Thymidylate kinase (Homo sapiens); test: Binding affinity to GST-tagged human TMPK expressed in Escherichia coli BL21 pre-incubated for 30 mins at 25 degC followed by UV irradiation by HRP based Western blot analysis
In short: (§2)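 Photoprobe (6.8 μL of 3 mM DMSO stock) and purified hTMPK incubated in 1 mL PBS pH 7.4 with protease inhibitor cocktail, 25 °C, 30 min. Irradiation where applied: 254-nm UV, three 1-min exposures. Samples boiled in SDS sample buffer and run on 12% SDS-PAGE. Transferred to PVDF, probed with streptavidin-HRP, detected by chemiluminescence.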

[9] = molecular target: T1, Thymidylate kinase (Homo sapiens); test: Binding affinity to GST-tagged human TMPK expressed in Escherichia coli BL21 pre-incubated for 30 mins at 25 degC followed by absence of irradiation by HRP based Western blot analysis; in short: as §2
[10] = molecular target: T1, Thymidylate kinase (Homo sapiens); test: Binding affinity to ATP binding site of GST-tagged human TMPK expressed in Escherichia coli […] assessed as mass shift of labeled peptides in presence of trypsin by LC-MS/MS analysis
In short: (§3)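 Purified hTMPK (from GST fusion in E. coli […], thrombin-cleaved) preincubated with biotin-arylazide photoprobe in PBS pH 7.4, 25 °C, 30 min, then irradiated with 254-nm UV light three times for 1 min each. Protein denatured in 6.5 M urea, reduced with DTT and alkylated with iodoacetamide. Digested with trypsin (1:50 w/w) or chymotrypsin (1:100 w/w), 37 °C, 16 h. Peptides analysed by nanoLC-ESI-MS/MS, with or without monomeric avidin enrichment.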

[11] = molecular target: T1, Thymidylate kinase (Homo sapiens); test: Binding affinity to ATP binding site of GST-tagged human TMPK expressed in […] assessed as mass shift of labeled peptides in presence of chymotrypsin by LC-MS/MS analysis; in short: as §3
[12] = molecular target: T1, Thymidylate kinase (Homo sapiens); test: Binding affinity to GST-tagged human TMPK expressed in Escherichia coli BL21 assessed as binding constant for compound to protein 1:1 stoichiometry by ITC analysis
In short: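 ITC in PBS pH 7.4 with 50% glycerol at 298 K, stirring at 1000 rpm. Compound (1.228 mM) injected into hTMPK (0.0817 mM): a first 0.5 μL injection, then 2 μL injections at 4-min spacing. Fitted for stoichiometry, association constant, ΔH and ΔS.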

Question: For `O=C(O)c1cc(SSc2ccc([N+](=O)[O-])c(C(=O)O)c2)ccc1[N+](=O)[O-]`, which Activity [1] is on record?
Answer: Its Activity is “Active”.

Question: With `CCOC(=O)N1CCN(C(=O)Cn2sc3nc(C)cc(C)c3c2=O)CC1` as the compound, how does the Activity [2] read?
Answer: Its Activity is “Non-Toxic”.

Question: What about the Activity [1] of the same compound?
Answer: Its Activity is “inactive”.

Question: And the inhibition [3]?
Answer: The inhibition was “Active”.

Question: What about the EC50 [4] of the same compound?
Answer: Its EC50 is 0.88 µM.

Question: What about the IC50 (Thymidylate kinase) of the same compound?
Answer: Its IC50 is 1.65 µM.

Question: And the inhibition [5]?
Answer: The inhibition was 70%.

Question: And the IC50 [6]?
Answer: The IC50 was > 100 µM.

Question: And the inhibition [7]?
Answer: Its inhibition is “Active”.

Question: What about the inhibition (Candida) of the same compound?
Answer: The inhibition was “inactive”.

Question: With `Cc1cc(C)c2c(=O)n(CC(=O)N3CCN(C(=O)OC(C)(C)C)CC3)sc2n1` as the compound, how does the inhibition [5] read?
Answer: Its inhibition is 76.3%.

Question: What does the source list for `[N-]=[N+]=Nc1ccc2c(=O)n(CC(=O)N3CCN(CCOCCOCCOC(=O)CCCC[C@@H]4SC[C@@H]5NC(=O)N[C@@H]54)CC3)sc2c1`?
Answer: inhibition [5]: 86.9%; Activity [8]: Active; Activity [9]: inactive; Activity [10]: 648 Da; Activity [11]: 422 Da; IC50 [6]: > 100 µM

Question: With `CC(C)(C)OC(=O)N1CCN(C(=O)COc2nsc3ncccc23)CC1` as the compound, how does the inhibition [5] read?
Answer: The inhibition was “inactive”.

Question: Which inhibition [5] does the source give for `CCOC(=O)N1CCN(C(=O)Cn2sc3ccccc3c2=O)CC1` here?
Answer: The inhibition was 70%.

Question: Which results are given for `CC(C)(C)OC(=O)N1CCN(C(=O)Cn2sc3ncccc3c2=O)CC1`?
Answer: Activity [2]: Non-Toxic; inhibition [3]: Active; EC50 [4]: 1.4 µM; IC50 (Thymidylate kinase): 0.47 µM; inhibition [5]: 91.3%; IC50 [6]: > 100 µM

Question: With `CC(C)(C)OC(=O)N1CCN(C(=O)COc2nsc3ccccc23)CC1` as the compound, how does the inhibition [5] read?
Answer: The inhibition was “inactive”.

Question: With `O=c1c2ccccc2sn1-c1ccccc1` as the compound, how does the Activity [1] read?
Answer: The Activity was “Active”.

Question: Which results are given for `Cc1cc(C)c2c(=O)n(CC(=O)N3CCNCC3)sc2n1`?
Answer: K [12]: 127000 M⁻¹; inhibition [5]: 73.4%

Question: With `CCOC(=O)N1CCN(C(=O)CCCn2sc3ccccc3c2=O)CC1` as the compound, how does the inhibition [5] read?
Answer: Its inhibition is 7%.

Question: With `CCOC(=O)N1CCN(C(=O)COc2nsc3cc(C)cc(C)c23)CC1` as the compound, how does the inhibition [5] read?
Answer: Its inhibition is “inactive”.

Question: Which results are given for `CC(C)(C)OC(=O)N1CCN(C(=O)Cn2sc3ccccc3c2=O)CC1`?
Answer: Activity [2]: Non-Toxic; inhibition [3]: Active; EC50 [4]: 0.65 µM; IC50 (Thymidylate kinase): 0.35 µM; inhibition [5]: 91.3%; IC50 [6]: > 100 µM

Question: For `O=c1c2ccccc2sn1-c1ccc(F)c(Cl)c1`, which inhibition [5] is on record?
Answer: Its inhibition is < 2%.
